Compounds with a hit are over-represented: about 1.6% of the library has one in this group of screens.
DNMT1 inh – inhibitors of human DNMT1. P26358. DNMT1 molecular beacon, Hinp1I cleavage, fluorescence. inhibition (reported as % activation of signal), % at 10 µM. 360,000 compounds, 0.83% hits; in the data active = inhibition above about 50%
SUMO1 PPI mod – modulators of human SUMO1-mediated protein-protein interactions. inhibition, % at 20 µM. SUMO1 binding to a labelled peptide, TR-FRET, 1 h. 360,000 compounds, 0.33% hits. P63165; in the data active = inhibition above about 37%
Target sequence (P63165 whole entry, looked up): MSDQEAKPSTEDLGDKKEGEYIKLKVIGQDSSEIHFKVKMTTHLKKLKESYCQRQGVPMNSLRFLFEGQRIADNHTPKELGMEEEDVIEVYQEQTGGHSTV
F508del corr – CFTR F508del correction in bronchial cells; CFBE cells, YFP halide quenching; stimulated with forskolin plus potentiator P3; % fluorescence drop versus neutral controls; activity (quench increase), % at 7.58 µM; 350,000 compounds, 0.36% hits; AID 720511;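 active = mean added fluorescence quench of at least 8% versus neutral control, with both replicates also reaching 8%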;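 note: cells transiently co-express mutant CFTR-F508del with the halide-sensitive YFP; corrector assay measuring rescue of mutant channel to the surface after 24 h compound exposure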
LMPTP inh – blocks human LMPTP phosphatase; recombinant LMPTP-A, OMFP fluorogenic substrate, fluorescence intensity; P24666; 360,000 compounds, 0.22% hits; inhibition, % at 20 µM; AID 651560;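 active = compounds that cut the enzyme signal by at least half of the control window in the single-dose screen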;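 note: plate controls were DMSO wells with enzyme plus substrate for no effect and substrate without enzyme for full effect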
Target sequence (P24666 whole entry, looked up): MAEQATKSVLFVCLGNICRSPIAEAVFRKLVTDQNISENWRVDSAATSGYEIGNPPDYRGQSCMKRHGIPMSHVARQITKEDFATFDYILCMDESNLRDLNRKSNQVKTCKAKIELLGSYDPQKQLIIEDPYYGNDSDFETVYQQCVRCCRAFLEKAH
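Test system: LMPTP-A, protein tyrosine phosphatase of low molecular weight; Input: 0.625 nM enzyme; Incubation: 50 min dark incubation at room temperature; Signal: endpoint fluorescence intensity from OMFP dephosphorylation; Read-out basis: % inhibition versus control wells.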
Scp1 inh – inhibitors of human Scp-1 phosphatase. 340,000 compounds, 0.88% hits. AID 493091. Q9GZU7. inhibition, % at 20 µM. Recombinant Scp1, phosphopeptide, malachite green phosphate absorbance;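 active = inhibition above about 50% at 20 µM, limit read from the data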;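 note: plate controls were DMSO wells with enzyme for no effect and wells lacking enzyme for full effect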
Target sequence (Q9GZU7 76-261 limits assumed): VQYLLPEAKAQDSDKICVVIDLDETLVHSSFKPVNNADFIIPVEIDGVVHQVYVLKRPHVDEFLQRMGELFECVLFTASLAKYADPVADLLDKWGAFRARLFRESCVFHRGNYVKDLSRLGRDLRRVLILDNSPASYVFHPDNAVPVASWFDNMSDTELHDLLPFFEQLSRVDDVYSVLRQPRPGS
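System: SCP-1 catalytic domain; Reagent: Phospho 17-mer peptide substrate; Doses: one concentration, 20 µM, with 1.0% DMSO; Incubation: 45 min room-temperature reaction, 5 min colour, 30 min stabiliser; Signal: Phosphate-binding colour reagent, absorbance read at 630 nm.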
STEP block – STEP (human) phosphatase inhibition; P54829; 360,000 compounds, 0.25% hits; recombinant STEP, OMFP fluorogenic substrate, fluorescence; AID 588621; inhibition, % at 20 µM;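 active = inhibition at 20 µM, scaled per plate between control wells, above about 37%, limit read from the data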;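 note: 0% = DMSO with enzyme and substrate and 100% = substrate only without enzyme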
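Also added – OMFP at 25 µM · Test system – STEP tyrosine phosphatase · Technique – FITC-channel fluorescence of OMFP product · Schedule – 20 min at room temperature, dark · Evaluation – control-normalized % inhibition with plate pattern correction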
Scp-1 conf – confirmation of human Scp-1 phosphatase inhibitors. shares compounds with Scp1 inh. recombinant SCP-1 catalytic domain, phosphate release, malachite green absorbance. inhibition, % at 20 µM. 2,500 compounds, 61% hits. AID 540281;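 note: plate controls were DMSO with enzyme for no effect and buffer wells lacking enzyme for full effect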
MG interference – interferes with malachite green readout, flagging false Scp-1 hits. AID 540313. apparent inhibition (interference), % at 20 µM. 2,500 tested, under 10 active. shares compounds with Scp1 inh. Colorimetric interference counterscreen, malachite green absorbance 630 nm;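 note: compounds added after enzyme reaction finished so only phosphate colour detection is probed; plate controls were DMSO wells with completed Scp-1 reaction for no effect and substrate wells lacking enzyme for full effect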
Scp1 DSF – binds human Scp-1, shifting its melting temperature | shares compounds with Scp1 inh | Recombinant SCP1, Sypro Orange thermal shift Tm | thermal shift relative to vanadate control, % at 40 µM | 1,500 compounds, 25% hits;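 active = substances whose mean melting-temperature shift, as a percentage of the reference inhibitor's shift, reaches about 5.3%, limit read from the data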;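 note: 0% = Tm of DMSO wells and 100% = Tm with sodium orthovanadate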
* marks the source's active call; other numbers are inactive results; · = no result given.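 Rule for the calls, unless noted: active = inhibition of at least 30% at 20 µM; inactive = the rest.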

SMILES | DNMT1 inh | SUMO1 PPI mod | F508del corr | LMPTP inh | Scp1 inh | STEP block | Scp-1 conf | MG interference | others
CCOc1ccc(NC(=O)c2ccc(NC(=O)c3ccc(NC(N)=O)cc3)cc2)cc1 | 55.9* | 30.1 | 2.4 | 35.2 | 58.8* | 9.1 | 35.1* | -12.9 | Scp1 DSF=8.0*
C[C@@H]1CN([C@H](C)CO)C(=O)c2cc(C#Cc3cccnc3)cnc2O[C@@H]1CN(C)C | · | · | -2.2 | · | · | · | · | ·
O=C(c1cccnc1)N1CCC(Oc2ccc(C(=O)N3CCCCO3)cc2)CC1 | 0.3 | 16.6 | -1.0 | -0.3 | 69.3* | 1.8 | -10.9 | -4.0
COc1ccc(C2CCCN2CC(O)COc2ccccc2C(C)C)cc1 (stereo unspecified) | 0.3 | -3.1 | 0.6 | 1.3 | 61.0* | 0.4 | -22.4 | -18.1
O=C(N/N=C/C=C\c1ccco1)c1ccccn1 | 21.0 | -9.7 | -2.0 | 3.2 | 51.5* | 1.4 | 39.4* | -7.3 | Scp1 DSF=5.0
CC(C)NC(=O)NCC[C@@H]1CC[C@H](NS(=O)(=O)c2ccc(Oc3ccccc3)cc2)[C@H](CO)O1 | · | · | -0.6 | · | · | · | · | ·
Cn1c(SCc2ccccc2)nccc1=O | 0.1 | 5.2 | 0.7 | -0.2 | 0.0 | -1.8 | · | ·
COCCNc1nc(Nc2ccccc2Cl)c2sccc2n1 | 1.4 | -2.0 | 0.3 | 28.2 | · | -0.5 | · | ·
Cc1nnc(SCC(=O)Nc2ccc3[nH]c(=O)[nH]c3c2)s1 | -0.1 | -0.1 | -1.1 | -1.9 | -2.7 | -0.2 | · | ·
COc1ccc2c3c(n(C)c2c1)[C@@H](CO)N(C(=O)C1CC1)CC31CN(C(=O)Nc2cccc(F)c2)C1 | · | · | -3.3 | · | · | · | · | ·
Cc1cc(C)cc(N(CCC#N)C(=O)COC(=O)c2ccc(OCc3c(C)noc3C)cc2)c1 | -0.3 | 6.4 | 0.9 | 0.6 | 50.7* | 0.2 | -15.7 | -12.3
Cc1ccn2c(=O)nc(SCC(=O)NCc3ccco3)nc2c1 | 10.9 | 10.8 | -0.4 | 0.6 | 71.7* | 1.1 | 35.3* | -11.4 | Scp1 DSF=-15.5
Cc1noc(C)c1NC(=O)N(C)C[C@H]1Oc2ccc(NC(=O)Nc3ccccc3)cc2C(=O)N([C@H](C)CO)C[C@@H]1C | 8.0 | 0.7 | 1.1 | -2.2 | 65.0* | -3.2 | 0.8 | -10.4
Cc1ccn2c(=O)nc(SCC(=O)NCc3ccccc3)nc2c1 | 2.5 | 10.2 | 2.0 | 16.0 | 86.6* | -0.9 | 60.8* | -12.9 | Scp1 DSF=5.7*
CC(O)/C=C/c1cccc[n+]1C (stereo unspecified) | -3.8 | -0.6 | 1.0 | -9.8 | 96.2* | 0.3 | 85.3* | -12.0 | Scp1 DSF=-6.4
COc1cccc(NC(=O)c2cc(-c3ccco3)nc3ccccc23)c1 | 17.2 | 2.2 | -0.4 | 4.0 | 66.1* | 8.3 | 31.4* | -5.7 | Scp1 DSF=2.1
COc1cccc(NC(=O)COC(=O)c2ccc(S(=O)(=O)NCc3ccco3)cc2)c1 | 28.5 | 2.7 | · | 0.8 | 59.9* | 3.1 | 70.1* | -6.5 | Scp1 DSF=2.9
CCOc1ccc2nc(N3C(=O)C(O)=C(C(=O)c4ccco4)C3c3ccco3)sc2c1 (stereo unspecified) | 36.4 | -4.6 | -2.2 | 10.8 | 10.4 | 7.0 | · | ·
COc1ccc(NC(=O)N(C)C[C@@H]2OCCCC[C@H](C)Oc3ccc(NC(=O)NC4CCCCC4)cc3C(=O)N([C@@H](C)CO)C[C@@H]2C)cc1 | · | · | 3.4 | · | · | · | · | ·
COc1ccccc1OCc1nnc(SCC(=O)NCc2ccco2)n1Cc1ccco1 | 42.9 | 11.5 | · | 2.7 | 94.6* | 8.2 | 87.7* | 2.8 | Scp1 DSF=1.6
CNC[C@H]1Oc2ncc(Br)cc2C(=O)N([C@H](C)CO)C[C@@H]1C | · | · | 0.3 | · | · | · | · | ·
O=C(N[C@H]1CC[C@H](CCn2cc(Cc3ccccc3)nn2)O[C@H]1CO)c1cnccn1 | · | · | -2.2 | · | · | · | · | ·
Cc1nnc(-c2cccc(Br)c2)c2cn(-c3ccccc3Cl)nc12 | 41.6 | -3.3 | · | 1.3 | 5.6 | 1.3 | · | ·
Cc1ccc(N(CC(=O)N/N=C/c2cccnc2)S(=O)(=O)c2ccccc2)cc1 | 2.4 | -3.3 | 0.2 | -1.7 | -0.9 | -3.3 | · | ·
O=C(C(Cc1ccccc1)n1cccc1)N1CCCCCC1 (stereo unspecified) | -2.3 | 0.1 | 0.6 | -0.6 | -6.5 | 0.2 | · | ·
SMILES | DNMT1 inh | SUMO1 PPI mod | F508del corr | LMPTP inh | Scp1 inh | STEP block | Scp-1 conf | MG interference | others
O=C1CCN(Cc2ccccc2)S(=O)(=O)c2ccc(F)cc21 | 19.6 | 1.3 | -1.0 | -1.1 | 51.5* | -2.7 | 1.7 | -17.2
COc1ccc(S(=O)(=O)Nc2ccc3c(c2)C(=O)N([C@H](C)CO)C[C@@H](C)[C@H](CN(C)S(=O)(=O)c2ccccc2)OCCCC[C@@H](C)O3)cc1 | · | · | -3.0 | · | · | · | · | ·
COc1ccc(/C(C)=N/Nc2ccc(F)cc2F)c(O)c1 | 1.2 | -0.1 | -0.7 | -0.9 | -7.4 | 4.8 | · | ·
C[C@@H]1CN([C@@H](C)CO)C(=O)c2cc(NS(=O)(=O)c3cn(C)cn3)ccc2O[C@@H]1CN(C)Cc1ccc(Cl)c(Cl)c1 | · | · | 1.1 | · | · | · | · | ·
CC#CC#Cc1cccc(=O)o1 | 56.5* | -14.5 | -2.5 | 7.6 | 53.8* | 16.6 | 41.9* | -2.4 | Scp1 DSF=-8.1
COc1ccc2c3c([nH]c2c1)[C@@H](CO)N(C(=O)c1ccncc1)CC31CCN(C(=O)Nc2cccc(F)c2)CC1 | · | · | -1.4 | · | · | · | · | ·
CCN1C(=O)[C@H]2[C@H]3CN=C(SCC4CC4)N3[C@@](Cc3ccccc3)(C(=O)OC)[C@H]2C1=O | 4.5 | -1.6 | -0.1 | 1.6 | 82.5* | -2.6 | 95.9* | -6.2 | Scp1 DSF=-11.8
Cc1ccc(O)c(C(=O)c2cnn(C(=O)COc3ccc(Cl)cc3)c2)c1 | 22.1 | 0.8 | · | 24.9 | 82.2* | 31.7 | 73.0* | -12.6 | Scp1 DSF=-15.2
COc1ccc(/C(C)=N/NC(=O)CNC(=O)/C=C\c2ccco2)cc1 | 18.6 | -4.0 | 0.2 | -0.8 | 81.5* | -0.5 | 64.5* | -11.8 | Scp1 DSF=-5.5
O=C(COC(=O)c1cc(-c2ccccc2Cl)nc2ccccc12)Nc1ncc(C(F)(F)F)cc1Cl | 23.8 | 4.6 | · | 1.9 | 50.3* | 2.9 | 35.7* | -8.2 | Scp1 DSF=-10.1
O=S(=O)(c1cc(C(F)(F)F)ccc1Cl)N1CCN(Cc2ccc(OCCO)cc2)CC1 | · | · | 4.3 | · | · | · | · | ·
COc1ccc(-c2ccc(/C=N/NC(=O)c3cccnc3)o2)c([N+](=O)[O-])c1 | -0.9 | -14.2 | · | 52.7* | 96.2* | 32.4 | 81.9* | -11.8 | Scp1 DSF=4.0
O=C(C[C@H]1C=C[C@@H](NC(=O)Nc2cc(F)ccc2F)[C@H](CO)O1)Nc1ccccc1 | · | · | -1.6 | · | · | · | · | ·
C#CCN1C(=O)S/C(=C\c2ccc(-c3ccc(Cl)c(C(=O)O)c3)o2)C1=O | 14.4 | -1.3 | 0.2 | 0.3 | 37.9 | 13.7 | · | ·

Bioassay records as filed in PubChem BioAssay.
